High-throughput results: PubChem, SRMLSC
PTEN del growth: growth suppressors of cells with PTEN tumor suppressor deletion. HCT116 PTEN-null viability, CellTiter-Glo, 60 h; active compounds read low. viability, % at 10 µM. actives 1.2% (n = 140,000). AID 827;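 active = viability at or below a set limit, 4 SD under the median of all tested compounds, cut at about 3.7% in these data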;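 note: PTEN knockout HCT116 line with beta catenin targeted HCT116 as companion control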
bCat KO growth: beta-catenin-lacking colon tumor cell growth suppression. HCT116 beta-catenin knockout viability, CellTiter-Glo, 60 h; active compounds read low. viability, % at 10 µM. actives 1.5% (n = 140,000). AID 818;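 active = viability at or under a set limit, the compound median less 4 SD, cut at about 6% in these data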;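 note: 0% = Hyamine 1622 control at 20 µM and 100% = untreated cell control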
H69AR growth 86K: blocks growth of human H69AR lung tumor cells; H69AR lung tumor viability, ATP luminescence, 72 h; active compounds read low; viability, % at 10 µM; actives 6% (n = 85,000); AID 598;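 active = viability at or below 40%; inactive = viability above 40%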;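 note: multidrug resistant small cell line overexpressing MRP-1 efflux transporter; 100% = mean luminescence of untreated control wells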
Lung fibro prol: blocks proliferation of human lung fibroblasts; LL 47 human lung fibroblast viability, ATP luminescence; active compounds read low; viability, % at 10 µM; actives 1.1% (n = 85,000);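 active = viability at or below 50% in the single dose screen; inactive = viability above 50%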;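 note: compound exposure lasted 72 h before the ATP readout; 100% = median luminescence of untreated cell-only wells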
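Test system: LL 47 human lung fibroblasts; Quantity: 1,150 cells/well; Buffer or medium: IMEM plus 15% FBS; Dosing: tenfold compound dosing solution, DMSO at 0.1%; Timing: overnight cell rest, 72 h compound treatment at 37 °C; Detection: ATP-based CellTiter-Glo luminescent readout; Read-out basis: viability percentage against median untreated-cell control; Controls: cell-only wells, no compound.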
HUVEC inhibit: inhibitors of human endothelial cell proliferation; HUVEC proliferation, CellTiter-Glo luminescence, 72 h; active compounds read low; viability, % at 10 µM (by protocol); actives 1.1% (n = 86,000);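 active = viability at or below 30%; inactive = viability above 30%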;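 note: 100% = median luminescence of DMSO-only cell control wells on each plate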
* marks the source's active call; other numbers are inactive results; . = no result given. Only a selection was taken, and hits are over-represented in it overall.

SMILES | PTEN del growth | bCat KO growth | H69AR growth 86K | Lung fibro prol | HUVEC inhibit
CC(=O)N1CCC(N(C(=O)Nc2ccc(F)cc2)C2CCCC2)CC1 | 91.8 | 96.5 | 82.5 | 98.4 | 53.0
O=C(c1ccco1)N1CCN(c2ncnc3c2[nH]c2ccc(Br)cc23)CC1 | 50.6 | 49.1 | 38.2* | 81.2 | 66.6
CCCCNC(=O)c1ccc2c(SCC(=O)O)c3c(nc2c1)CCCC3 | 101.7 | 79.2 | . | . | .
CC1CCCC(C)N1S(=O)(=O)c1ccc(S(=O)(=O)NCc2ccccc2)cc1 (stereo not given) | 41.1 | 58.3 | 36.0* | 45.5* | 89.7
CC1CCc2ccc(F)cc2N1S(=O)(=O)c1cccs1 (stereo not given) | 45.8 | 43.8 | 27.4* | 89.2 | 83.2
CN1/C(=C\C(=O)c2cccs2)C(C)(C)c2ccccc21 | 84.3 | 85.3 | . | . | .
COc1ccc(-c2nnc(SCC(=O)NC(=O)NCc3ccco3)o2)cc1 | 106.6 | 105.3 | 85.6 | . | 106.7
Cn1cc(-c2nnc(-c3ccccc3)o2)c2ccccc21 | 81.9 | 84.1 | 53.7 | 59.5 | 18.5*
O=C(COc1ccccc1-c1ccccc1)NCCN1C(=O)S/C(=C\c2cccnc2)C1=O | 71.4 | 75.2 | . | . | .
O=C(CCCCn1c(=O)c2ccccc2n(CC(=O)Nc2cccc(F)c2)c1=O)NCc1ccco1 | 101.9 | 97.8 | 91.6 | 74.6 | 88.2
O=C(CCSc1nc(-c2ccc3c(c2)OCO3)cc(C(F)(F)F)n1)NCc1ccccc1 | 79.7 | 83.3 | 23.4* | 99.1 | 90.5
COC(=O)C(C(=O)OC)C(C[N+](=O)[O-])c1ccc(OC)c(OC)c1 (stereo not given) | 83.5 | 65.2 | . | . | .
Oc1ccc(CN2CCN(Cc3ccccc3)CC2)c2cccnc12 | 2.0* | 2.4* | 2.0* | 94.8 | 105.9
O=C(CC(=O)NC1CCCCC1)N/N=C/c1cccc2ccccc12 | 99.1 | 84.9 | . | . | .
COc1cccc(C(=O)Nc2nc3ccccc3[nH]2)c1 | 80.9 | 75.3 | 31.6* | 60.5 | 68.2
CNC(=O)CC1C(=O)N(C)C(=S)N1NC(=O)c1ccc(Cl)cc1 (stereo not given) | 95.2 | 103.1 | 108.6 | 108.3 | 99.4
Cc1cc(Cl)c(OCCCNCc2ccccc2)c(Br)c1 | 1.2* | 1.5* | . | . | .
Cc1cc(NCCC(C)C)n2nc(C)c(-c3ccccc3)c2n1 | 78.1 | 92.3 | 12.9* | 81.8 | 70.3
COc1ccc(Nc2ccc3c(c2)=NC2(CCCCC2)[N+]=3[O-])cc1 | 1.2* | 1.1* | . | . | .
CCOC(=O)Cc1c(C)nc2c(-c3cccc(Br)c3)c[nH]n2c1=O | 11.9 | 13.2 | 28.3* | 63.4 | 4.7*
COc1ccc(-c2nn(-c3ccccc3)cc2/C=N/NC(=O)c2ccc3c(c2)OCO3)cc1 | 67.4 | 72.2 | . | . | .
CCCCCCc1cc2cc(C(N)=O)c(=N)oc2cc1O | 58.4 | 84.1 | 2.0* | 101.3 | 68.0
N=c1n(Cc2ccccc2)c2ccccc2n1CC(O)COc1ccccc1 (stereo not given) | 1.2* | 0.9* | 14.8* | 56.6 | 98.0
Cc1cccc(N=C2NN=C(c3ccc4c(c3)OCCO4)CS2)c1 | 29.7 | 36.0 | 77.1 | 102.1 | 85.7
COc1ccccc1/C=C/C=N/NC(=O)c1ccncc1 | 71.5 | 68.4 | . | . | .
SMILES | PTEN del growth | bCat KO growth | H69AR growth 86K | Lung fibro prol | HUVEC inhibit
O=C(c1ccc2c3c(cccc13)C(=O)N(O)C2=O)N1CCCCC1 | 21.2 | 36.9 | 24.9* | 93.2 | 89.4
N#Cc1c(NC(=O)C2CC2)sc2c1CCCCC2 | 95.7 | 96.1 | . | . | .
O=[N+]([O-])c1ccc(Oc2ccc(F)cc2)c2ccncc12 | 67.8 | 65.0 | 24.2* | 72.5 | 53.8
CC1CCN(CC(=O)N2CCCc3c2c(=O)oc2ccc(OCc4ccccc4)cc32)CC1 | 17.0 | 8.7 | 32.7* | 89.4 | 73.9
O=C(CCSc1nc(-c2ccc3c(c2)OCO3)cc(C(F)(F)F)n1)NCc1ccco1 | 58.0 | 86.7 | 33.0* | 100.0 | 96.1
COC(=O)c1ccc(CNC(=O)COc2ccccc2Br)o1 | 87.8 | 84.1 | 96.3 | 99.3 | 104.4
COc1ccc(-c2cc(-c3ccccc3O)[nH]n2)cc1OC | 52.3 | 57.4 | 59.3 | 78.8 | 52.3
NC(=O)C1CCN(c2nc(C3CC3)nc3c2nnn3Cc2ccccc2)CC1 | 109.8 | 102.2 | 78.1 | 94.2 | 93.2
COc1ccccc1C1(O)CCN(C(=O)c2cccs2)CC1 | 91.6 | 103.2 | 94.7 | 95.5 | 109.6
O=[N+]([O-])c1ccc(O)c2ncccc12 | 3.9 | 4.1* | . | . | .
COc1cc2ccc(=O)oc2c(O)c1OCC=C(C)C | 93.3 | 79.8 | 36.7* | 99.6 | 87.8
COc1ccc(C2c3c(ncn(CCN4CCOCC4)c3=N)Oc3ccc4ccccc4c32)cc1OC (stereo not given) | 43.5 | 49.2 | 1.9* | 88.8 | 70.6
NS(=O)(=O)c1ccc(NCc2cc(Cl)ccc2OCc2ccc(F)cc2)cc1 | 64.8 | 76.8 | . | . | .
C[C@]1(C(=O)NCc2cc(F)cc(C(F)(F)F)c2)C=C[C@@H](Cc2ccccc2)N1C(=O)c1ccccc1 | 67.3 | 74.3 | . | . | .
C/C=C(\CS(=O)(=O)c1ccccc1)S(=O)(=O)c1ccccc1 | 36.1 | 51.5 | 25.3* | 63.6 | 89.1
CCCCNC(=S)Nc1cc([N+](=O)[O-])ccc1C | 87.2 | 85.3 | . | . | .
CCC(CC)COC(=O)C(C#N)c1nc2ccccc2nc1N1CCN(CC)CC1 (stereo not given) | 42.6 | 41.0 | 78.6 | 96.8 | 3.2*
Cc1cc2c(c(=O)n1Cc1cccnc1)C(Cc1ccccc1)C(C#N)=C(N)O2 (stereo not given) | 106.0 | 98.8 | 86.2 | 100.3 | 87.3
O=C(CCNc1ccc(F)c(Cl)c1)c1ccco1 | 20.4 | 2.2* | 1.8* | 96.0 | 70.9
Cc1cc(C)nc(SCC(=O)NC2=NN=C(c3ccc(Br)cc3)CS2)n1 | 2.8* | 1.5* | . | . | .
COc1cccc(C(=O)Nc2ccc(N3CCN(Cc4ccccc4)CC3)cc2)c1 | 76.5 | 65.9 | 69.7 | 99.1 | 103.6
CC(C)Oc1ccc(C(=O)Nc2ccc(Cl)c(S(=O)(=O)Nc3ccc(Cl)cc3)c2)cc1 | 3.1* | 3.1* | . | . | .
c1ccc2c(c1)oc1c(N3CCN(Cc4ccc5c(c4)OCO5)CC3)ncnc12 | 29.7 | 30.9 | 84.8 | 95.5 | 84.7
COc1ccc(C)cc1-n1nnnc1SCc1cc(=O)n2cc(C)ccc2n1 | 68.6 | 58.0 | 85.5 | 89.7 | 92.2
COc1ccc(NC(=O)Cn2nnc(-c3ccccc3NC(=O)c3ccco3)n2)cc1 | 11.7 | 14.7 | 4.3* | 47.6* | 21.4*
COc1ccc(C2c3ccc4ccccc4c3Oc3ncn(Cc4ccco4)c(=N)c32)cc1OC (stereo not given) | 0.9* | 1.7* | . | . | .
Cc1ccc(N/C=C/C(=O)C(C)(C)C)c(O)c1 | 76.9 | 74.9 | 80.7 | 101.9 | 85.7
CC1CN(c2ncnc3c2oc2ccccc23)CC(C)O1 (stereo not given) | 90.3 | 93.6 | 73.2 | 96.6 | 92.8
c1csc(-c2csc3nc(CN4CCOCC4)nc(NCc4ccc5c(c4)OCO5)c23)c1 | 59.6 | 72.6 | 56.4 | 76.9 | 79.3
COc1ccc(OC)c(S(=O)(=O)Nc2cnc3ccccc3c2)c1 | 86.2 | 83.7 | 76.2 | 87.3 | 79.4
